Published values gathered from unrelated publications.
Compare with care: the assays were run in different laboratories.
rep main protease: Replicase polyprotein 1ab, main protease (rep, Severe acute respiratory syndrome coronavirus 2, UniProt P0DTD1)
rep methyltransferase: Replicase polyprotein 1ab, methyltransferase (rep, Severe acute respiratory syndrome coronavirus 2, UniProt P0DTD1)

SMILES	target	effect on	mode	technique	measurement	value
CS/C(N)=C(C#N)/C(C#N)=C(\N)SC	rep main protease	enzyme activity	inhibitor		IC50	6.17 µM
CC(=O)Nc1ccc(N2C(=O)c3cccc4c(Cl)ccc(c34)C2=O)cc1	rep methyltransferase	enzyme activity	inhibitor		IC50	221 µM
CSc1ccc(N(Cc2cc(Cl)cs2)C(=O)Cc2cncc3ccccc23)cc1	rep main protease	binding		MST	Kd	1.4 µM
O=C(Nc1ccccc1C(=O)NC1CCCCNC1=O)c1cc2ccccc2s1 (stereo not drawn)	rep methyltransferase	enzyme activity	inhibitor		IC50	62.8 µM
O=c1oc2cc(O)ccc2c2ccccc12	rep main protease	binding		SPR	Kd	52.7 µM
FC(F)(F)c1cc(NC(=S)Nc2ccc(Br)cc2-c2nnn[nH]2)cc(C(F)(F)F)c1	rep main protease	enzyme activity	inhibitor		IC50	> 20 µM
COc1ccc(N(Cc2cc(Cl)cs2)C(=O)Cc2cncc3ccccc23)cc1	rep main protease	binding		MST	Kd	1.5 µM
CN1C(=O)C(N2CCCCC2)S/C1=C\C(=O)O (stereo not drawn)	rep main protease	enzyme activity	inhibitor		IC50	11.6 µM
CCOC(=O)c1c(-c2cccs2)csc1N	rep methyltransferase	enzyme activity	inhibitor		IC50	38.2 µM
